{
  "source": "ChEMBL document CHEMBL1828575",
  "about": "“Design, synthesis and antiproliferative activities of biarylolefins based on polyhydroxylated and carbohydrate scaffolds” (Eur J Med Chem, 2011)",
  "format_in_all_cases": "functional",
  "key": {"MOLT-4": {"test_system": "MOLT-4", "assay": "Antitumor activity against human MOLT4 cells after 48 hrs by SRB assay", "details": "MOLT-4, 48 h", "in_short": "(§1)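 NCI60 panel in RPMI 1640 with 5% FBS and 2 mM L-glutamine. Cells were plated at 5000–40,000/well by doubling time, held 24 h, then time-zero plates were TCA-fixed. Five concentrations (10-fold or half-log dilutions of DMSO stocks) were applied for 48 h at 37 °C, 5% CO2. Cells were fixed with cold TCA (10% final adherent, 16% suspension) and stained with 0.4% SRB. Bound dye was dissolved in 10 mM Tris and read at 515 nm. GI50, TGI and LC50 were calculated per line.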"}, "COLO 205 [1]": {"test_system": "COLO 205", "assay": "Cytotoxicity against human COLO205 cells assessed as cellular growth at 10 uM after 48 hrs by SRB assay", "in_short": "(§2)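 NCI60 single-dose screen of cells in RPMI 1640 with 5% FBS and 2 mM L-glutamine, preincubated 24 h at 37 °C, 5% CO₂. Cells were then exposed 48 h to compound added from DMSO stock. TCA-fixed, stained with 0.4% SRB in 1% acetic acid, dye solubilised in 10 mM Tris base and read at 515 nm. Growth is given as percent of untreated control.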"}, "SF-539": {"test_system": "SF-539", "assay": "Antitumor activity against human SF539 cells after 48 hrs by SRB assay", "details": "SF-539, 48 h", "in_short": "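NCI60 panel cells grown in RPMI 1640 with 5% FBS and 2 mM L-glutamine, plated at 5000–40,000 cells/well and preincubated 24 h at 37 °C, 5% CO₂. Compound was added from DMSO at five concentrations, 10-fold or 1/2 log dilutions, then incubated 48 h.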"}, "SF-295": {"test_system": "SF-295", "assay": "Antitumor activity against human SF295 cells after 48 hrs by SRB assay", "details": "SF-295, 48 h", "in_short": "as §1"}, "COLO 205 [2]": {"test_system": "COLO 205", "assay": "Antitumor activity against human COLO205 cells after 48 hrs by SRB assay", "details": "COLO 205, 48 h", "in_short": "as §1"}, "UACC-257": {"test_system": "UACC-257", "assay": "Cytotoxicity against human UACC257 cells assessed as cellular growth at 10 uM after 48 hrs by SRB assay", "in_short": "(§3)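 NCI-60 panel lines grown in RPMI 1640 with 5% FBS and 2 mM L-glutamine. Plated at 5000–40,000 cells/well and preincubated 24 h at 37 °C, 5% CO₂, with time-zero plates fixed in TCA. Compounds, dissolved in DMSO and diluted in medium, were applied for 48 h. Cells were TCA-fixed (10% final for adherent, 16% for suspension) and stained with 0.4% SRB in 1% acetic acid. Dye was solubilised in 10 mM Tris base and read at 515 nm; growth was expressed as a percentage of untreated control.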"}, "TK-10": {"test_system": "TK-10", "assay": "Cytotoxicity against human TK10 cells assessed as cellular growth at 10 uM after 48 hrs by SRB assay", "in_short": "as §3"}, "MCF7 [3]": {"test_system": "MCF7", "assay": "Cytotoxicity against human MCF7 cells assessed as cellular growth at 10 uM after 48 hrs by SRB assay", "in_short": "as §3"}, "SNB-19": {"test_system": "SNB-19", "assay": "Cytotoxicity against human SNB19 cells assessed as cellular growth at 10 uM after 48 hrs by SRB assay", "in_short": "as §3"}, "HCT-15 [4]": {"test_system": "HCT-15", "assay": "Antiproliferative activity against human HCT15 cells after 48 hrs by SRB assay", "details": "HCT-15, 48 h", "in_short": "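NCI60 screen: cells grown in RPMI 1640 with 5% FBS and 2 mM L-glutamine, plated at 5000–40,000 cells/well by doubling time, preincubated 24 h at 37 °C with 5% CO2. Compounds were diluted from DMSO stocks and given for 48 h, at five concentrations for dose response. A time-zero plate was TCA-fixed. Cells were TCA-fixed, stained with 0.4% SRB and read at 515 nm, with growth expressed relative to untreated controls.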"}, "HCT-15 [5]": {"test_system": "HCT-15", "assay": "Cytotoxicity against human HCT15 cells assessed as cellular growth at 10 uM after 48 hrs by SRB assay", "in_short": "as §2"}, "HOP-62": {"test_system": "HOP-62", "assay": "Antitumor activity against human HOP62 cells after 48 hrs by SRB assay", "details": "HOP-62, 48 h", "in_short": "as §1"}, "OVCAR-3": {"test_system": "OVCAR-3", "assay": "Antitumor activity against human OVCAR3 cells after 48 hrs by SRB assay", "details": "OVCAR-3, 48 h", "in_short": "as §1"}, "IGROV-1": {"test_system": "IGROV-1", "assay": "Cytotoxicity against human IGROV1 cells assessed as cellular growth at 10 uM after 48 hrs by SRB assay", "in_short": "as §2"}, "T47D": {"test_system": "T47D", "assay": "Cytotoxicity against human T47D cells assessed as cellular growth at 10 uM after 48 hrs by SRB assay", "in_short": "as §3"}, "MDA-MB-231": {"test_system": "MDA-MB-231", "assay": "Cytotoxicity against human MDA-MB-231 cells assessed as cellular growth at 10 uM after 48 hrs by SRB assay", "in_short": "as §3"}, "Malme-3M": {"test_system": "Malme-3M", "assay": "Cytotoxicity against human MALME-3M cells assessed as cellular growth at 10 uM after 48 hrs by SRB assay", "in_short": "as §3"}, "786-0": {"test_system": "786-0", "assay": "Cytotoxicity against human 786-0 cells assessed as cellular growth at 10 uM after 48 hrs by SRB assay", "in_short": "as §2"}, "NCI-H522": {"test_system": "NCI-H522", "assay": "Cytotoxicity against human NCI-H522 cells assessed as cellular growth at 10 uM after 48 hrs by SRB assay", "in_short": "as §3"}, "MCF7 [6]": {"test_system": "MCF7", "assay": "Antitumor activity against human MCF7 cells after 48 hrs by SRB assay", "details": "MCF7, 48 h", "in_short": "as §1"}, "NCI-H226": {"test_system": "NCI-H226", "assay": "Antitumor activity against human NCI-H226 cells after 48 hrs by SRB assay", "details": "NCI-H226, 48 h", "in_short": "as §1"}, "SK-MEL-5": {"test_system": "SK-MEL-5", "assay": "Cytotoxicity against human SK-MEL-5 cells assessed as cellular growth at 10 uM after 48 hrs by SRB assay", "in_short": "as §3"}, "[7]": {"details": "read-out: pLC50 (the source's name) (converted)"}, "[8]": {"details": "read-out: LC50 (the source's name)"}},
  "data": [
    {"smiles": "COc1ccc(/C(=C2\\O[C@@H]([C@H]3COC(C)(C)O3)[C@H]3OC(C)(C)O[C@@H]23)c2cc(OC)c(OC)c(OC)c2)cc1O", "values": [
      {"measurement": "LC50 (concentration killing 50% of cells)", "setting": "MOLT-4", "value": "> 100", "unit": "µM"},
      {"measurement": "GI50", "setting": "MOLT-4; read-out: GI50", "value": 24.2, "unit": "µM"},
      {"measurement": "TGI", "setting": "MOLT-4; read-out: TGI", "value": "> 100", "unit": "µM"},
      {"measurement": "GI50", "setting": "MOLT-4; read-out: pGI50 (converted)", "value": 24, "unit": "µM"},
      {"measurement": "CC50", "setting": "MOLT-4; [7]", "value": "> 100", "unit": "µM"},
      {"measurement": "TGI", "setting": "MOLT-4; read-out: pTGI", "value": "> 100", "unit": "µM"},
      {"measurement": "Activity", "setting": "COLO 205 [1]", "value": 120.67, "unit": "%"},
      {"measurement": "GI50", "setting": "SF-539", "value": 3.15, "unit": "µM"},
      {"measurement": "TGI", "setting": "SF-539", "value": 8.75, "unit": "µM"},
      {"measurement": "CC50", "setting": "SF-539; [8]", "value": 86, "unit": "µM"},
      {"measurement": "CC50", "setting": "SF-295; [8]", "value": "> 100", "unit": "µM"},
      {"measurement": "TGI", "setting": "SF-295; read-out: TGI", "value": 43.8, "unit": "µM"},
      {"measurement": "GI50", "setting": "SF-295; read-out: pGI50 (converted)", "value": 18.6, "unit": "µM"},
      {"measurement": "CC50", "setting": "SF-295; [7]", "value": "> 100", "unit": "µM"},
      {"measurement": "TGI", "setting": "SF-295; read-out: pTGI (converted)", "value": 43.7, "unit": "µM"},
      {"measurement": "GI50", "setting": "COLO 205 [2]; read-out: GI50", "value": 27.3, "unit": "µM"},
      {"measurement": "CC50", "setting": "COLO 205 [2]; [8]", "value": "> 100", "unit": "µM"},
      {"measurement": "TGI", "setting": "COLO 205 [2]; read-out: TGI", "value": 63.7, "unit": "µM"},
      {"measurement": "GI50", "setting": "COLO 205 [2]; read-out: pGI50 (converted)", "value": 27.5, "unit": "µM"},
      {"measurement": "CC50", "setting": "COLO 205 [2]; [7]", "value": "> 100", "unit": "µM"},
      {"measurement": "TGI", "setting": "COLO 205 [2]; read-out: pTGI (converted)", "value": 63.1, "unit": "µM"},
      {"measurement": "Activity", "setting": "UACC-257", "value": 126.04, "unit": "%"},
      {"measurement": "Activity", "setting": "TK-10", "value": 116.76, "unit": "%"},
      {"measurement": "Activity", "setting": "MCF7 [3]", "value": 60.66, "unit": "%"},
      {"measurement": "Activity", "setting": "SNB-19", "value": 27.56, "unit": "%"},
      {"measurement": "CC50", "setting": "HCT-15 [4]; [8]", "value": "> 100", "unit": "µM"},
      {"measurement": "CC50", "setting": "HCT-15 [4]; [7]", "value": "> 100", "unit": "µM"},
      {"measurement": "Activity", "setting": "HCT-15 [5]", "value": 32.51, "unit": "%"},
      {"measurement": "GI50", "setting": "HOP-62", "value": 10.9, "unit": "µM"},
      {"measurement": "TGI", "setting": "HOP-62", "value": 34.7, "unit": "µM"},
      {"measurement": "CC50", "setting": "HOP-62; [8]", "value": "> 100", "unit": "µM"},
      {"measurement": "GI50", "setting": "OVCAR-3", "value": 2390, "unit": "nM"},
      {"measurement": "TGI", "setting": "OVCAR-3", "value": 5.67, "unit": "µM"},
      {"measurement": "CC50", "setting": "OVCAR-3; [8]", "value": 21.7, "unit": "µM"},
      {"measurement": "Activity", "setting": "IGROV-1", "value": 92.61, "unit": "%"},
      {"measurement": "Activity", "setting": "T47D", "value": 115.08, "unit": "%"},
      {"measurement": "Activity", "setting": "MDA-MB-231", "value": 54.45, "unit": "%"},
      {"measurement": "Activity", "setting": "Malme-3M", "value": 69.57, "unit": "%"},
      {"measurement": "Activity", "setting": "786-0", "value": 86.28, "unit": "%"},
      {"measurement": "Activity", "setting": "NCI-H522", "value": 51.79, "unit": "%"},
      {"measurement": "GI50", "setting": "MCF7 [6]; read-out: GI50", "value": 1.23, "unit": "µM"},
      {"measurement": "CC50", "setting": "MCF7 [6]; [8]", "value": "> 100", "unit": "µM"},
      {"measurement": "TGI", "setting": "MCF7 [6]; read-out: TGI", "value": "> 100", "unit": "µM"},
      {"measurement": "GI50", "setting": "MCF7 [6]; read-out: pGI50 (converted)", "value": 12.3, "unit": "µM"},
      {"measurement": "CC50", "setting": "MCF7 [6]; [7]", "value": "> 100", "unit": "µM"},
      {"measurement": "TGI", "setting": "MCF7 [6]; read-out: pTGI (converted)", "value": "> 100", "unit": "µM"},
      {"measurement": "GI50", "setting": "NCI-H226; read-out: GI50", "value": 64.7, "unit": "µM"},
      {"measurement": "CC50", "setting": "NCI-H226; [8]", "value": "> 100", "unit": "µM"},
      {"measurement": "TGI", "setting": "NCI-H226; read-out: TGI", "value": "> 100", "unit": "µM"},
      {"measurement": "GI50", "setting": "NCI-H226; read-out: pGI50 (converted)", "value": 64.6, "unit": "µM"},
      {"measurement": "CC50", "setting": "NCI-H226; [7]", "value": "> 100", "unit": "µM"},
      {"measurement": "TGI", "setting": "NCI-H226; read-out: pTGI (converted)", "value": "> 100", "unit": "µM"},
      {"measurement": "Activity", "setting": "SK-MEL-5", "value": 61.79, "unit": "%"}
    ]}
  ]
}
